# From PubChem
# CHO parental Ca: counter-screen for OX1R antagonists: effect in parental CHO cells; parental CHO-K1, ATP-induced calcium, Fluo-8 fluorescence; inhibition, % at 5.6 µM; hit rate 0.63% among 330,000;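 active means inhibition above that plate's mean sample inhibition plus 3 SD, cut at about 26% in these data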;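 further: 0% = ATP-challenged DMSO wells and 100% = DMSO wells without ATP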
#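 Test system: untransfected parental CHO cell line. Compound: one dose, 5.6 µM nominal. Detection: intracellular calcium via Fluo-8 no-wash fluorescent dye. Measure: % inhibition. Benchmarks: ATP-challenged DMSO wells low, unchallenged DMSO wells high.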
# OX1R antag-1: blocks the human orexin 1 receptor | CHO/OX1R cells, Fluo-8 calcium fluorescence, orexin A | inhibition, % at 5 µM | hit rate 0.43% among 330,000 | AID 434989;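 active means inhibition above its plate's threshold, mean inhibition of all tested compounds on the plate plus 3 SD, cut at about 37% in these data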;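 further: 0% = orexin A challenge wells and 100% = SB-334867-A antagonist wells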
# zfTRPN1 agonist: zebrafish TRPN1 (NompC) channel agonism | HEK293 zebrafish TRPN1-YFP, Fluo-8 calcium fluorescence; 100% = response to 87 µM carbachol | activation, % at 3 µM | hit rate 0.18% among 220,000;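 active means activation above its plate's cutoff, the mean activation of test wells on that plate plus 3 SD, cut at about 19% in these data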;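 further: 0% = DMSO alone and 100% = 87 µM carbachol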
#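 Material: zebrafish TRPN1-YFP in HEK293 cells; Doses: single test compound dose, 3 µM nominal, 0.3% DMSO; Timing: dye loading 1 h at 37 °C, then 30 min room temperature; Technique: intracellular calcium fluorescence with Fluo-8; Benchmarks: high carbachol 87 µM, low DMSO alone.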
# TRPML3 agonist: human mucolipin-3 channel agonism. AID 1448. HEK293 TRPML3-YFP, Fluo-8 calcium fluorescence; 100% = the carbachol control signal. hit rate 0.29% among 220,000. Q8TDD5. activation, % at 3 µM;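 active means activation above its plate's cutoff, the mean activation of the plate's test wells plus 3 SD, cut at about 12% in these data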;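 further: 0% = DMSO only wells and 100% = carbachol wells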
# Target sequence (Q8TDD5 whole entry, looked up): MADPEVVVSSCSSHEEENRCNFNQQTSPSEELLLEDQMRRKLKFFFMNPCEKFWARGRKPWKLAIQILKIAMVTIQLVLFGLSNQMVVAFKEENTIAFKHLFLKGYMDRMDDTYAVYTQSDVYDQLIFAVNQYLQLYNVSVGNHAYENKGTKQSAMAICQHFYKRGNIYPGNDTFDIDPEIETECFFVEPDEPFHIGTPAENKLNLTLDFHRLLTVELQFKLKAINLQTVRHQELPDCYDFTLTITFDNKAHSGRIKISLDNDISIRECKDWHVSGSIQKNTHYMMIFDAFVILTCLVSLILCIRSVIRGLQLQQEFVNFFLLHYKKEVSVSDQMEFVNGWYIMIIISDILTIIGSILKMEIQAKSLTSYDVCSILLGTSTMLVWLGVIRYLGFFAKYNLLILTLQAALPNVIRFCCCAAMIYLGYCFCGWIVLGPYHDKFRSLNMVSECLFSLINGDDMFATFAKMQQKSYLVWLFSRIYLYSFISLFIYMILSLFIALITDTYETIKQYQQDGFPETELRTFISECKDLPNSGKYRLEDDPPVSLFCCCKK
#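 Test system: TRPML3-YFP stable HEK293 cells. Doses: single point at 3 µM. Incubation: dye loading 1 h 37 °C then 30 min ambient, 125 s read. Signal: Fluo-8 calcium dye fluorescence, ex 470-495, em 515-575 nm. Measure: percent activation from peak-to-basal fluorescence ratio, scaled between DMSO and carbachol.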
# OX1R antag-2: antagonists of human orexin 1 receptor (OX1R). O43613. OX1R-expressing cells, FRET antagonist read-out. inhibition, % at 6.6 µM. hit rate 1.8% among 330,000. AID 485270; in the data active means inhibition mostly above about 38%, no sharp cut-off; inactive means mostly below about 40%;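 further: 0% = agonist challenge alone and 100% = reference antagonist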
# OX1R Ca confirm: OX1R (human) antagonism, confirmed; shares compounds with OX1R antag-1; CHO/OX1R cells, orexin A calcium Fluo-8 fluorescence; inhibition, % at 5 µM; hit rate 38% among 1,100; AID 492963; in the data active means inhibition above about 29%;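 further: 0% = agonist challenge alone and 100% = reference antagonist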
# CHO Ca triplic: counter-screen: parental CHO calcium response change, triplicate; shares compounds with OX1R antag-1; inhibition, % at 5.6 µM; parental CHO-K1, ATP-induced calcium, Fluo-8 fluorescence; hit rate 9.3% among 1,100;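 active means inhibition above a per-plate limit, the mean inhibition of that plate's test compounds plus 3 SD, cut at about 25% in these data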;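 further: 0% = ATP challenge with DMSO and 100% = DMSO without ATP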
# OX1R HTRF confirm: OX1R (human) antagonism, HTRF confirmed; shares compounds with OX1R antag-2; inhibition, % at 6.6 µM; OX1R-expressing cells, HTRF antagonist assay; AID 492964; hit rate 49% among 1,800; in the data active means inhibition above about 55%;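 further: CHO cells expressing OX1R stimulated with orexin A at about EC80; 0% = agonist challenge alone and 100% = reference antagonist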
# CHO-K1 HTRF cnt: counter-screen for OX1R antagonists: effect in parental CHO-K1 cells; inhibition, % at 6.6 µM; shares compounds with OX1R antag-2; hit rate 48% among 1,800; HTRF counterscreen; in the data active means inhibition above about 17%;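 further: 0% = agonist challenge with vehicle and 100% = vehicle alone without agonist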
# * marks the source's active call; other numbers are inactive results; / = no result shown. Compounds with a hit are over-represented: about 2.5% of the library has one in this group of screens.
SMILES,CHO parental Ca,OX1R antag-1,zfTRPN1 agonist,TRPML3 agonist,OX1R antag-2,OX1R Ca confirm,CHO Ca triplic,OX1R HTRF confirm,CHO-K1 HTRF cnt
CN1CCN(S(=O)(=O)c2ccc(N(C)Cc3cccc(F)c3)nc2)CC1,-9.5,-12.4,/,/,3.7,/,/,/,/
Cc1cc(-c2ccc(N3CCOCC3)cc2)nc2ccccc12,-10.6,31.7,1.3,2.1,91.0*,54.3*,-0.9,93.0*,11.8
NC(=O)c1ccsc1NC(=O)COC(=O)/C=C/c1ccccc1[N+](=O)[O-],-3.3,56.5*,/,/,24.4,24.6,-8.1,/,/
CN(Cc1ccccc1)C(=O)c1[nH]cnc1C(=O)N[C@@H](Cc1ccccc1)C(=O)OC(C)(C)C,-28.1,35.1,/,/,76.8*,42.8*,-11.3,77.2*,1.5
COc1cc(OC)cc(C(=O)N=c2sc3ccccc3n2C)c1,-14.0,-15.0,0.6,0.8,60.1,/,/,/,/
CCOC(=O)/C(=N\Nc1ccc(Br)cc1)N1CCN(c2ccccc2OC)CC1,/,/,-0.5,-0.3,/,/,/,/,/
N#Cc1c(NC(=O)c2ccccc2)sc2c1CCCCC2,-20.3,-34.3,-1.7,-0.7,19.0,/,/,/,/
NS(=O)(=O)c1cc(Cl)c(NC(=O)COC(=O)c2ccccn2)c(Cl)c1,1.5,0.1,/,/,-2.7,/,/,/,/
CCCCCCCCNc1ncnc2ccccc12,-2.8,89.9*,8.4,3.5,35.9,15.7,84.7*,/,/
O=[N+]([O-])c1ccc(Nc2ccc3ccccc3c2)nc1,0.2,45.5*,0.0,1.2,35.2,22.4,4.2,/,/
CN(C)S(=O)(=O)c1cccc(N=C2NN=C(c3ccccc3)CS2)c1,-0.2,0.8,0.0,-0.1,14.3,/,/,/,/
CC(c1ccccc1)N1C(=O)c2ccc(C(=O)Nc3ccc(Br)cc3C(=O)O)cc2C1=O (stereo not given),-2.9,-9.7,/,/,1.5,/,/,/,/
CC(=O)NC(C)C(=O)OCC(=O)Nc1ccc(Br)cc1 (stereo not given),1.1,35.7,0.4,0.7,11.5,2.4,4.0,/,/
Fc1cccc2sc(Nc3nc4cc5c(cc4s3)OCO5)nc12,-12.3,41.4*,1.7,0.9,75.5*,22.5,0.1,59.3*,6.4
O=C(CCNC(=O)c1ccccc1Cl)NCCc1ccc(C(F)(F)F)cc1,-15.2,-19.2,/,/,13.9,/,/,/,/
O=C(Nc1cccnc1)c1cc2c(s1)-c1ccccc1OC2,36.9,31.1,/,/,14.9,/,/,/,/
O=C(CSc1nnnn1-c1ccc(F)cc1F)Nc1ccccc1F,2.2,-18.1,/,/,6.6,/,/,/,/
COc1ccc(-n2c(C)nnc2SCC(=O)N2CCOCC2)cc1,-3.6,-13.2,/,/,4.5,/,/,/,/
C=C(C)COc1ccc2c(C)c(CC(=O)OC)c(=O)oc2c1C,25.5,36.8,2.9,-0.1,43.6,-0.7,18.3,/,/
COc1ccccc1CNC(=O)[C@@H]1CCCN1S(=O)(=O)c1ccccc1F,-12.9,-14.1,/,/,16.2,/,/,/,/
O=S(=O)(NCc1ccccc1)c1ccc(S(=O)(=O)N(Cc2ccccn2)C2CCCC2)cc1,-4.8,50.2*,-0.5,-1.2,33.3,15.7,-9.3,/,/
Cc1cccc2cc(C#N)c(NCCNS(=O)(=O)c3ccc4c(c3)OCCO4)nc12,-1.6,34.0,0.8,-0.6,72.8*,32.1*,-4.7,63.8*,5.5
CC(C)C(NS(=O)(=O)c1cccc2nsnc12)C(=O)N1CCn2c1nc1ccccc12 (stereo not given),-13.6,27.4,1.1,-0.8,134.1*,19.1,-8.6,92.2*,16.2
Cc1ccc(C(=O)OCC(=O)N2CCC(c3ccccc3)=N2)c(C)c1,-7.2,-8.5,/,/,16.6,/,/,/,/
CCCCn1c(=O)[nH]c(=O)c2c1nc(-c1ccccn1)n2CC,-6.8,0.6,/,/,10.0,/,/,/,/
SMILES,CHO parental Ca,OX1R antag-1,zfTRPN1 agonist,TRPML3 agonist,OX1R antag-2,OX1R Ca confirm,CHO Ca triplic,OX1R HTRF confirm,CHO-K1 HTRF cnt
NNC(=O)c1nc[nH]c1C(=O)Nc1ccccc1,-20.9,25.4,/,/,51.5*,8.2,17.2,22.6,3.4
Cc1ccc(C)c(OCCC(=O)Nc2cccc(S(=O)(=O)NC3=NCCCCC3)c2)c1,-20.8,-7.0,/,/,11.2,/,/,/,/
CC(=O)Cc1nsc(NC(=O)c2ccc(-c3ccccc3Cl)o2)n1,-26.1,61.2*,1.8,0.2,80.5*,2.8,7.7,40.4,7.0
O=C(Nc1cccc(S(=O)(=O)NCc2ccco2)c1)c1cc(-c2ccccc2)nc2ccccc12,-5.2,45.6*,1.3,-0.2,78.1*,41.5*,-5.9,73.7*,6.9
COc1ccc2c(n1)Sc1nc3ccccc3nc1N2,24.3,34.9,57.4*,29.1*,29.5,47.3*,37.3*,/,/
CCn1c2ccccc2c2cc(NC(=O)c3cc(OC)cc(OC)c3)ccc21,-14.6,81.3*,0.4,0.6,85.4*,96.2*,-13.3,89.2*,-11.1
O=C(Nc1ccc([N+](=O)[O-])cc1)Nc1ccc2c(c1)OCCO2,17.6,27.5,12.9,4.4,41.7,23.0,18.6,/,/
CCn1c2ccccc2c2nc3ccccc3nc21,-5.1,27.4,0.3,-0.4,92.9*,43.1*,-10.6,92.6*,-5.5
Cc1ccc(NC(=O)c2ccc3ccccc3n2)nc1,-19.2,38.8,-0.5,-0.1,86.9*,37.9*,-11.8,97.1*,-3.5
CCc1c(C)nc(SCC(N)=O)c(C#N)c1C,-11.9,-6.9,0.8,0.9,5.8,/,/,/,/
CCOC(=O)CN1N=C(/C=C/c2ccc(C(C)C)cc2)CCC1=O,-8.3,-10.1,0.3,0.1,20.8,/,/,/,/
O=S(=O)(NC1CC1)c1ccc(S(=O)(=O)N2CCCc3ccccc32)cc1,0.8,81.7*,7.2,1.3,37.4*,60.5*,4.5,61.8*,-1.2
CCN(CC)S(=O)(=O)c1cccc(C(=O)/C=C2/N(C)c3ccccc3C2(C)C)c1,13.3,27.2,0.1,0.6,26.7,-0.3,7.6,/,/
O=C(Nc1ccc2c(c1)OCCO2)c1ccc2ccccc2n1,-17.6,27.9,-0.8,-0.7,107.4*,21.9,3.2,86.8*,13.8
N#C/C(=C\Nc1ccc2c(c1)OCCO2)c1nc2ccccc2[nH]1,-10.2,28.3,-1.0,-0.9,91.1*,12.5,-11.0,73.7*,9.5
COc1ccccc1CCNC(=O)CN1C(=O)c2ccccc2S1(=O)=O,-1.3,-14.3,/,/,6.7,/,/,/,/
